Results of several laboratories.
Lines come from different studies, so protocols differ. pIC50: −log10 of the molar value.
Observed: DPPH scavenging

Cc1cc(C(C)(C)C)c(O)c(C(C)(C)C)c1 — IC50: 25.2 µg/mL
Cc1ccc(Cl)cc1NC(=O)Cc1c[nH]c2ccccc12 — pIC50: 5.79
O=C(OC[C@H]1O[C@@H](OC(=O)c2cc(O)c(O)c(O)c2)[C@H](OC(=O)c2cc(O)c(O)c(O)c2)[C@@H](OC(=O)c2cc(O)c(O)c(O)c2)[C@@H]1O)c1cc(O)c(O)c(O)c1 — pIC50 (absorbance): 4.93
Cc1cc2nc(-c3ccccc3OCc3ccccc3)[nH]c2cc1C — pIC50 (absorbance): 5.74
Cc1c(C)c2c(c(C)c1O)CC[C@@](C)(CCC[C@H](C)CCC[C@H](C)CCCC(C)C)O2 — IC50 (absorbance): 11.3 µg/mL
COc1ccc(-c2nc3cc(F)ccc3[nH]2)cc1OCc1ccccc1 — pIC50 (absorbance): 5.59
O=C(Cc1c[nH]c2ccccc12)Nc1cccc(F)c1 — pIC50: 5.82
COc1ccc(-c2nc3cc(Cl)ccc3[nH]2)cc1OCc1ccccc1 — pIC50 (absorbance): 5.56
COC(=O)c1cc(O)c(O)c(O)c1 — pIC50 (absorbance): 4.46
CCCCOc1ccc(NC(=O)Cc2c[nH]c3ccccc23)cc1 — pIC50: 5.62
COc1cc(C(CC(=O)c2ccc(Cl)cc2)NCCc2ccc(O)c(O)c2)ccc1O (stereo not drawn) — IC50: 15.3 µg/mL
CCCCCCCCOc1ccc(NC(=O)Cc2c[nH]c3ccccc23)cc1 — pIC50: 5.61
COc1cc(C(CC(=O)c2ccc(C(C)(C)C)cc2)NCCc2ccc(O)c(O)c2)ccc1O (stereo not drawn) — IC50: 15.6 µg/mL
Cc1ccc(NC(=O)Cc2c[nH]c3ccccc23)c(C)c1 — pIC50: 5.57
COc1cc(C(CC(=O)c2ccc([N+](=O)[O-])cc2)NCCc2ccc(O)c(O)c2)ccc1O (stereo not drawn) — IC50: 14.6 µg/mL
COc1ccc(-c2nc3cc([N+](=O)[O-])ccc3[nH]2)cc1OCc1ccccc1 — pIC50 (absorbance): 5.59
COc1cc(C=Cc2cc(-c3ccc(N(C)C)cc3)nc(O)n2)ccc1O — IC50: 32.5 µg/mL
O=C(O)c1cc(O)c(O)c(O)c1 — pIC50 (absorbance): 4.44
O=C1O[C@H]([C@@H](O)CO)C(O)=C1O — pIC50: 6.29
O=c1c(O[C@@H]2O[C@H](CO)[C@@H](O)[C@H](O)[C@H]2O)c(-c2ccc(O)c(O)c2)oc2cc(O)cc(O)c12 — pIC50 (absorbance): 4.04
COc1cc(C=Cc2cc(-c3ccccc3)nc(O)n2)ccc1O — IC50: 24 µg/mL
